Biological target: T1, Neutrophil elastase (Homo sapiens) (UniProt P08246)
T1 sequence (whole entry): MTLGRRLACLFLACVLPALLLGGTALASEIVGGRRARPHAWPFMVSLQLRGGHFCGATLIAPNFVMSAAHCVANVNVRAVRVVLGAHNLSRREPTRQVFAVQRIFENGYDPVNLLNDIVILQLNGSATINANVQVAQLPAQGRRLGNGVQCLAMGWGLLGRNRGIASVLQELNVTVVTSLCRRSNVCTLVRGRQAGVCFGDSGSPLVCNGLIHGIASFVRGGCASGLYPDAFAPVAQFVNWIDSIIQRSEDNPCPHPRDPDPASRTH
Assay: Component deacylation rate constant for interaction with human leukocyte elastase
Details: not given
Work on `C/C=C/c1cccc2nc(OCC)oc(=O)c12` yielded a Log koff of -4.18. `CC(C)CN(CC(C)C)c1nc2ccccc2c(=O)o1` gave a Log koff of -3.01. In the case of `CCc1cccc2c(=O)oc(NC(C)C)nc12`, the Log koff is reported as -1.62. `CCCC(C)Nc1nc2cccc(C)c2c(=O)o1` (stereo unspecified) gave a Log koff of -2.43. `NC(=O)[C@H](Cc1ccccc1)Nc1nc2ccccc2c(=O)o1` showed a Log koff of -3.42. `CCC(C)CNc1nc2cccc(C)c2c(=O)o1` (stereo unspecified) showed a Log koff of -4.13. In the case of `CCOc1nc2cc(N(C)C)ccc2c(=O)o1`, the Log koff is reported as -4.85. `COc1cc2nc(SCc3ccccc3)oc(=O)c2cc1OC` showed a Log koff of -1.91. `Cc1cc(N(C)C)cc2nc(NC(C)C)oc(=O)c12` gave a Log koff of -3.89. `CC(=O)NCc1nc2ccccc2c(=O)o1` showed a Log koff of -2.88. With `CCOC(=O)[C@H](C)Nc1nc2ccccc2c(=O)o1` the Log koff was -2.65. For `Cc1cccc2nc(OCC(C)C)oc(=O)c12`, the Log koff was -4.95. For `CC(C)Nc1nc2cc(N(C)C)ccc2c(=O)o1`, the Log koff was -3.32. Compound `CCCCNc1nc2cccc(CC)c2c(=O)o1` has a Log koff of -3.27. Compound `CCOc1nc2cccc(C(Br)Br)c2c(=O)o1` has a Log koff of -2.33. Work on `CCCNc1nc2cccc(C)c2c(=O)o1` yielded a Log koff of -3.47. Work on `CNc1nc2cccc(C)c2c(=O)o1` yielded a Log koff of -0.82. `Cc1cc(N)cc2nc(NC(C)C)oc(=O)c12` gave a Log koff of -4.75. With `CCCc1cccc2nc(OCC)oc(=O)c12` the Log koff was -4.15. `CCCNC(=O)Nc1ccc2c(=O)oc(NC(C)C)nc2c1` gave a Log koff of -1.77. Compound `CCCc1cc(N(C)C)cc2nc(NC(C)C)oc(=O)c12` has a Log koff of -3.74. Compound `COc1cc(C)c2c(=O)oc(NC(C)C)nc2c1` has a Log koff of -3.1. Compound `CSc1nc2cccc(C)c2c(=O)o1` has a Log koff of -3.45. Compound `COc1cc2nc(SCc3c[nH]cn3)oc(=O)c2cc1OC` has a Log koff of -2.12. With `O=C(c1nc2ccccc2c(=O)o1)[C@@H]1CCCN1` the Log koff was -3. For `CCC(CC)Nc1nc2cccc(C)c2c(=O)o1`, the Log koff was -2.25. With `COC(=O)C(CC(C)C)Nc1nc2ccccc2c(=O)o1` (stereo unspecified) the Log koff was -2.86.

Test system: not listed separately
Assay: Partition coefficient (logD7.4)
Format: physicochemical
Details: octanol/water, pH 7.4
`CCCCNc1nc2cccc(CC)c2c(=O)o1` showed a logD of 3.8. `CNc1nc2cccc(C)c2c(=O)o1` showed a logD of 2.3.

Test system: not listed separately
Assay: Alkaline hydrolysis rate of the compound
Format: ADME
Details: not given
In short: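 Alkaline hydrolysis rate constants measured at several pH values at 25 °C. Loss of the long-wavelength UV chromophore (λmax typically 300-345 nm) was followed by spectrophotometer.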
With `C/C=C/c1cccc2nc(OCC)oc(=O)c12` the “Log kOH-” value was 1.41. With `CC(C)CN(CC(C)C)c1nc2ccccc2c(=O)o1` the “Log kOH-” value was 0.68. In the case of `NC(=O)[C@H](Cc1ccccc1)Nc1nc2ccccc2c(=O)o1`, the “Log kOH-” value is reported as 1.26. In the case of `CCOc1nc2cc(N(C)C)ccc2c(=O)o1`, the “Log kOH-” value is reported as -0.1. With `COc1cc2nc(SCc3ccccc3)oc(=O)c2cc1OC` the “Log kOH-” value was 0.96. In the case of `Cc1cc(N(C)C)cc2nc(NC(C)C)oc(=O)c12`, the “Log kOH-” value is reported as -1.61. With `CC(=O)NCc1nc2ccccc2c(=O)o1` the “Log kOH-” value was 1.86. For `CCOC(=O)[C@H](C)Nc1nc2ccccc2c(=O)o1`, the “Log kOH-” value was 1.31. For `CC(C)Nc1nc2cc(N(C)C)ccc2c(=O)o1`, the “Log kOH-” value was -0.74. With `CCCCNc1nc2cccc(CC)c2c(=O)o1` the “Log kOH-” value was 0.38. In the case of `CCOc1nc2cccc(C(Br)Br)c2c(=O)o1`, the “Log kOH-” value is reported as 2.5. With `CNc1nc2cccc(C)c2c(=O)o1` the “Log kOH-” value was 0.54. In the case of `Cc1cc(N)cc2nc(NC(C)C)oc(=O)c12`, the “Log kOH-” value is reported as -1.09. For `CCCc1cccc2nc(OCC)oc(=O)c12`, the “Log kOH-” value was 1.17. In the case of `CCCNC(=O)Nc1ccc2c(=O)oc(NC(C)C)nc2c1`, the “Log kOH-” value is reported as 0.39. In the case of `CCCc1cc(N(C)C)cc2nc(NC(C)C)oc(=O)c12`, the “Log kOH-” value is reported as -2. With `COc1cc(C)c2c(=O)oc(NC(C)C)nc2c1` the “Log kOH-” value was -0.42. With `CSc1nc2cccc(C)c2c(=O)o1` the “Log kOH-” value was 1.9. For `COc1cc2nc(SCc3c[nH]cn3)oc(=O)c2cc1OC`, the “Log kOH-” value was 1.31. In the case of `O=C(c1nc2ccccc2c(=O)o1)[C@@H]1CCCN1`, the “Log kOH-” value is reported as 1.69. With `COC(=O)C(CC(C)C)Nc1nc2ccccc2c(=O)o1` (stereo unspecified) the “Log kOH-” value was 1.32.

Biological target: T1, Neutrophil elastase (Homo sapiens)
Assay: Component acylation rate constant for interaction with human leukocyte elastase
Details: not given
In the case of `C/C=C/c1cccc2nc(OCC)oc(=O)c12`, the Log kon is reported as 5.54. For `CC(C)CN(CC(C)C)c1nc2ccccc2c(=O)o1`, the Log kon was 2.18. `CCc1cccc2c(=O)oc(NC(C)C)nc12` gave a Log kon of 4.38. With `CCCC(C)Nc1nc2cccc(C)c2c(=O)o1` (stereo unspecified) the Log kon was 3.7. With `NC(=O)[C@H](Cc1ccccc1)Nc1nc2ccccc2c(=O)o1` the Log kon was 3.08. `CCC(C)CNc1nc2cccc(C)c2c(=O)o1` (stereo unspecified) gave a Log kon of 2.05. Work on `CCOc1nc2cc(N(C)C)ccc2c(=O)o1` yielded a Log kon of 3.46. Compound `COc1cc2nc(SCc3ccccc3)oc(=O)c2cc1OC` has a Log kon of 3.76. In the case of `Cc1cc(N(C)C)cc2nc(NC(C)C)oc(=O)c12`, the Log kon is reported as 2.01. In the case of `CC(=O)NCc1nc2ccccc2c(=O)o1`, the Log kon is reported as 2.24. In the case of `CCOC(=O)[C@H](C)Nc1nc2ccccc2c(=O)o1`, the Log kon is reported as 3.41. For `Cc1cccc2nc(OCC(C)C)oc(=O)c12`, the Log kon was 3.85. Work on `CC(C)Nc1nc2cc(N(C)C)ccc2c(=O)o1` yielded a Log kon of 3. `CCCCNc1nc2cccc(CC)c2c(=O)o1` showed a Log kon of 5.11. With `CCOc1nc2cccc(C(Br)Br)c2c(=O)o1` the Log kon was 7. `CCCNc1nc2cccc(C)c2c(=O)o1` gave a Log kon of 4.75. Compound `CNc1nc2cccc(C)c2c(=O)o1` has a Log kon of 3.69. Work on `Cc1cc(N)cc2nc(NC(C)C)oc(=O)c12` yielded a Log kon of 2.36. Work on `CCCc1cccc2nc(OCC)oc(=O)c12` yielded a Log kon of 5.49. With `CCCNC(=O)Nc1ccc2c(=O)oc(NC(C)C)nc2c1` the Log kon was 4.1. With `CCCc1cc(N(C)C)cc2nc(NC(C)C)oc(=O)c12` the Log kon was 2.81. With `COc1cc(C)c2c(=O)oc(NC(C)C)nc2c1` the Log kon was 4.32. `CSc1nc2cccc(C)c2c(=O)o1` gave a Log kon of 5.4. `COc1cc2nc(SCc3c[nH]cn3)oc(=O)c2cc1OC` gave a Log kon of 3.84. With `O=C(c1nc2ccccc2c(=O)o1)[C@@H]1CCCN1` the Log kon was 2.95. For `CCC(CC)Nc1nc2cccc(C)c2c(=O)o1`, the Log kon was 3.89. `COC(=O)C(CC(C)C)Nc1nc2ccccc2c(=O)o1` (stereo unspecified) gave a Log kon of 4.32.

Biological target: T2, Neutrophil elastase (Homo sapiens, UniProt P08246)
T2 sequence (P08246 whole entry): T1 sequence (whole entry)
Assay: Inhibition of human leukocyte elastase
Details: not given
`C/C=C/c1cccc2nc(OCC)oc(=O)c12` gave a Ki of 0.191 nM. Compound `CC(C)CN(CC(C)C)c1nc2ccccc2c(=O)o1` has a Ki of 6460 nM. With `CCc1cccc2c(=O)oc(NC(C)C)nc12` the Ki was 1000 nM. For `CCCC(C)Nc1nc2cccc(C)c2c(=O)o1` (stereo unspecified), the Ki was 741 nM. With `NC(=O)[C@H](Cc1ccccc1)Nc1nc2ccccc2c(=O)o1` the Ki was 316 nM. `CCC(C)CNc1nc2cccc(C)c2c(=O)o1` (stereo unspecified) showed a Ki of 661 nM. Compound `CCOc1nc2cc(N(C)C)ccc2c(=O)o1` has a Ki of 4.9 nM. In the case of `COc1cc2nc(SCc3ccccc3)oc(=O)c2cc1OC`, the Ki is reported as 2140 nM. In the case of `Cc1cc(N(C)C)cc2nc(NC(C)C)oc(=O)c12`, the Ki is reported as 1260 nM. Work on `CC(=O)NCc1nc2ccccc2c(=O)o1` yielded a Ki of 7590 nM. In the case of `CCOC(=O)[C@H](C)Nc1nc2ccccc2c(=O)o1`, the Ki is reported as 871 nM. `Cc1cccc2nc(OCC(C)C)oc(=O)c12` showed a Ki of 1.58 nM. Work on `CC(C)Nc1nc2cc(N(C)C)ccc2c(=O)o1` yielded a Ki of 479 nM. In the case of `CCOc1nc2cccc(C(Br)Br)c2c(=O)o1`, the Ki is reported as 0.468 nM. Work on `Cc1cc(N)cc2nc(NC(C)C)oc(=O)c12` yielded a Ki of 77.6 nM. `CCCc1cccc2nc(OCC)oc(=O)c12` gave a Ki of 0.229 nM. `CCCNC(=O)Nc1ccc2c(=O)oc(NC(C)C)nc2c1` gave a Ki of 1350 nM. Work on `CCCc1cc(N(C)C)cc2nc(NC(C)C)oc(=O)c12` yielded a Ki of 282 nM. Compound `COc1cc(C)c2c(=O)oc(NC(C)C)nc2c1` has a Ki of 38 nM. `CSc1nc2cccc(C)c2c(=O)o1` gave a Ki of 1.41 nM. Work on `COc1cc2nc(SCc3c[nH]cn3)oc(=O)c2cc1OC` yielded a Ki of 1100 nM. For `O=C(c1nc2ccccc2c(=O)o1)[C@@H]1CCCN1`, the Ki was 1120 nM. For `CCC(CC)Nc1nc2cccc(C)c2c(=O)o1`, the Ki was 724 nM. In the case of `COC(=O)C(CC(C)C)Nc1nc2ccccc2c(=O)o1` (stereo unspecified), the Ki is reported as 66.1 nM.

— ChEMBL document CHEMBL1125034, “Design and synthesis of 4H-3,1-benzoxazin-4-ones as potent alternate substrate inhibitors of human leukocyte elastase” (J Med Chem, 1990)
